The experiment can be described thus: Concentration required to inhibit the activity of inositol monophosphatase by 50%. The method in brief: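 Human recombinant IMPase expressed in E. coli and purified to homogeneity. […] Enzyme adjusted so ≤10% substrate used. Duplicate rates at six inhibitor concentrations plus no-inhibitor control, fitted to v = V0/(1+[I]/IC50).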

A value given as a limit tells only on which side of the number the result lay.

This passage reports IC50 results from ChEMBL document CHEMBL1130266, “Monoaryl- and bisaryldihydroxytropolones as potent inhibitors of inositol monophosphatase” (J Med Chem, 1997).

In general, IC50 refers to the point on the concentration scale where inhibition reaches its midpoint. Take `O=c1c(O)c(O)ccc(-c2cccc(O)c2O)c1O`: the IC50 was 7 µM.
The figure for `O=c1c(O)c(O)ccc2cc(O)c(O)c(O)c12` is more than 200 µM; for `O=c1c(O)c(-c2ccc(C(F)(F)F)cc2)cc(-c2ccc(C(F)(F)F)cc2)c(O)c1O` it is 200 µM; for `N#Cc1cccc(-c2cc(-c3cccc(C#N)c3)c(O)c(=O)c(O)c2O)c1` it is 30 µM.
The same measure for `O=c1c(O)c(-c2cccc([N+](=O)[O-])c2)cc(-c2cccc([N+](=O)[O-])c2)c(O)c1O`: 20 µM; for `O=c1c(O)c(O)ccc(-c2cc(C(F)(F)F)cc(C(F)(F)F)c2)c1O`: 10 µM; for `O=c1ccc(-c2ccccc2F)c(O)c(O)c1O`: 65 µM.
`CC(=O)Nc1cccc(-c2cc(-c3cccc(NC(C)=O)c3)c(=O)c(O)c(O)c2O)c1`: the midpoint of inhibition, the IC50, lay at 65 µM.
`O=c1c(O)c(-c2ccsc2)cc(-c2ccsc2)c(O)c1O` returned an IC50 of 35 µM.
Take `O=c1ccc(-c2ccccc2)c(O)c(O)c1O`: the IC50 stood at 20 µM.
Regarding `O=c1c(O)c(-c2cccc(C(F)(F)F)c2)cc(-c2cccc(C(F)(F)F)c2)c(O)c1O`, the IC50 was more than 200 µM.
The compound `O=c1ccc(-c2ccc(O)cc2)c(O)c(O)c1O` returned an IC50 of 10 µM.
Consider `O=c1c(O)c(O)ccc(-c2ccc(C(F)(F)F)cc2)c1O`, for which the midpoint of inhibition, the IC50, lay at 130 µM.
Consider `O=c1c(O)c(Br)cc(Br)c(O)c1O`, for which inhibition was half-maximal at 10 µM (IC50).
The figure for `O=c1ccc(-c2cccc(-c3nnc(-c4ccc5ccccc5c4)o3)c2)c(O)c(O)c1O` is 40 µM; for `O=c1c(O)c(O)ccc(-c2cccc(C(F)(F)F)c2)c1O` it is 10 µM.
Consider `O=Cc1cccc(-c2ccc(O)c(O)c(=O)c2O)c1`, for which half-maximal inhibition (IC50) was put at 20 µM.
The same measure for `O=c1c(O)c(-c2ccc3ccccc3c2)cc(-c2ccc3ccccc3c2)c(O)c1O`: more than 100 µM.
`O=c1ccc(-c2ccc3ccccc3c2)c(O)c(O)c1O` returned an IC50 of more than 100 µM.
Compound `O=c1c(O)cccc(O)c1O` gave an IC50 of 10 µM.
The figure for `O=c1c(O)c(O)ccc(-c2cccs2)c1O` is 15 µM; for `O=c1c(O)c(O)ccc(-c2cc3ccccc3o2)c1O` it is 7 µM; for `N#Cc1cccc(-c2ccc(=O)c(O)c(O)c2O)c1` it is 4 µM.
The same measure for `O=c1c(O)c(-c2cccc(-c3nnc(-c4ccc5ccccc5c4)o3)c2)cc(-c2cccc(-c3nnc(-c4ccc5ccccc5c4)o3)c2)c(O)c1O`: more than 200 µM.
In turn, `O=c1ccc(CCCCO)c(O)c(O)c1O` had an IC50 of 5 µM.
Take `CC(=O)Nc1cccc(-c2ccc(=O)c(O)c(O)c2O)c1`: half-maximal inhibition (IC50) was put at 20 µM.
The same measure for `O=c1c(O)c(O)ccc(-c2ccsc2)c1O`: 25 µM.
The same measure for `O=c1c(O)c(-c2cc(C(F)(F)F)cc(C(F)(F)F)c2)cc(-c2cc(C(F)(F)F)cc(C(F)(F)F)c2)c(O)c1O`: 70 µM; for `O=c1c(O)c(O)ccc(-c2cccc([N+](=O)[O-])c2)c1O`: 8 µM; for `O=c1c(O)c(-c2cccc3ccccc23)cc(-c2cccc3ccccc23)c(O)c1O`: more than 100 µM.
The figure for `O=c1cccc(-c2ccccc2)c(O)c1O` is 200 µM.
In turn, `NCCc1ccc(-c2ccc(=O)c(O)c(O)c2O)cc1` displayed an IC50 of 90 µM.
The same measure for `O=c1c(O)c(-c2ccc(O)cc2)cc(-c2ccc(O)cc2)c(O)c1O`: 10 µM; for `O=c1ccc(-c2cccc3ccccc23)c(O)c(O)c1O`: 20 µM; for `O=c1ccc(-c2cncnc2)c(O)c(O)c1O`: 10 µM.
Compound `O=c1c(O)c(-c2ccccc2F)cc(-c2ccccc2F)c(O)c1O` returned an IC50 of more than 200 µM.
The figure for `O=c1c(O)c(-c2cc3ccccc3o2)cc(-c2cc3ccccc3o2)c(O)c1O` is 40 µM; for `O=Cc1cccc(-c2cc(-c3cccc(C=O)c3)c(O)c(=O)c(O)c2O)c1` it is more than 100 µM.
